From ChEMBL document CHEMBL1134542, “Experimental precedent for the need to involve the primary hydration layer of DNA in lead drug design” (J Med Chem, 2001)

Tests used:
Assay type in all cases: nucleic-acid assay
[1] = tested on: Nucleic Acid; assay: Association constant for binding to AATT duplex
In short: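 Fluorometric equilibrium titration at 20 °C in 50 mM Tris, 100 mM NaCl, pH 7.5. The fluorescence increase was fitted to the quadratic binding equation, with dilution corrected.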

[2] = tested on: Nucleic Acid; assay: Association constant for binding to AATT 28-mer AATT hairpin
In short: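 Fluorometric equilibrium titration at 20 °C in 50 mM Tris, 100 mM NaCl, pH 7.5. A fixed 0.7-1.6 nM dye in a silanized quartz cuvette was titrated with excess 28-mer T4-looped AATT hairpin (3.54 μM stock). The rise in fluorescence was fitted to the quadratic binding equation, with dilution taken into account. Above about 4 × 10^9 M^-1, dye concentration was an extra fitting parameter.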

[3] = tested on: Nucleic Acid; assay: Kinetically Defined Association Constant for 28-mer AATT hairpin.
In short: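 Stopped-flow fluorescence at 20 °C, pH 7.5 (50 mM Tris, 0.1 M NaCl). 2 nM dye was mixed with excess 28-mer AATT hairpin, with excitation at 366 nm and emission through a 418 nm cutoff filter. Inverse time constants from monoexponential traces versus concentration gave kon. koff came from dissociation with excess poly[d(A-5BrU)]. Kkin = kon/koff.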

CN1CCN(c2ccc3[nH]c(-c4ccc5[nH]c(-c6ccc(O)cc6)nc5c4)nc3c2)CC1 was tested, and the Ka [1] was 4.1e-08 M⁻¹, the Ka [2] was 5.2e-08 M⁻¹ and the Kkin [3] was 5.9e-08 M⁻¹.
